Assay results published in ChEMBL document CHEMBL3751842, “Novel triazolothiadiazines act as potent anticancer agents in liver cancer cells through Akt and ASK-1 proteins” (Bioorg Med Chem, 2016).
Calls of active or inactive are those of the source. The calls are words filed in the database; no cut-off is given here.

Columns and labels:
HepG2 = test: Cytotoxicity against human HepG2 cells assessed as growth inhibition after 72 hrs by sulforhodamine B assay; type: functional, cell-based; settings: Homo sapiens, HepG2, 72 h; read-out: IC50
How it was run: (§1)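 Cells were grown at 37°C, 5% CO2 in DMEM with 10% FBS. They were seeded at 1000–3000 cells/well, grown 24 h, then exposed to compound at 2.5–40 µM for 72 h. Cells were fixed in 10% TCA for 1 h at 4°C, stained with 0.4% SRB in 1% acetic acid for 10 min, and the dye solubilized in 10 mM Tris. Absorbance was read at 515 nm; runs were in triplicate; IC50 was calculated, with fits of R2 0.8–1 accepted.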

Huh-7 [1] = test: Induction of apoptosis in human HuH7 cells assessed as horseshoe nuclear structure at 10 uM after 48 hrs by Hoechst 33258 staining-based immunofluorescence microscopy; type: functional, cell-based
How it was run: (§2)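 Cells on coverslips were incubated overnight, then treated with 10 µM compound or DMSO for 48 h. They were washed in ice-cold PBS, fixed in cold methanol for 10 min, and stained with 1 µg/mL Hoechst 33258 for 5 min in the dark. Nuclei were examined by fluorescence microscopy with a 40x objective.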

Huh-7 [2] = test: Induction of apoptosis in human HuH7 cells assessed as nuclear condensation at 10 uM after 48 hrs by Hoechst 33258 staining-based immunofluorescence microscopy; type: functional, cell-based; how it was run: as §2
[3] = Cytotoxicity against human FOCUS cells assessed as growth inhibition after 72 hrs by sulforhodamine B assay; type: functional, cell-based; settings: Homo sapiens, FOCUS, 72 h; read-out: IC50; how it was run: as §1
[4] = Cytotoxicity against human HuH7 cells assessed as growth inhibition after 72 hrs by sulforhodamine B assay; type: functional, cell-based, Huh-7; settings: Homo sapiens, Huh-7, 72 h; read-out: IC50; how it was run: as §1
[5] = Cytotoxicity against human SNU475 cells assessed as growth inhibition after 72 hrs by sulforhodamine B assay; type: functional, cell-based, SNU-475; settings: Homo sapiens, SNU-475, 72 h; read-out: IC50; how it was run: as §1
Huh-7 [6] = test: Cytotoxicity against human HuH7 cells assessed as cell impedance at IC25 to IC100 measured every 30 mins for 72 hrs by RT-CES assay; type: functional, cell-based; settings: TDE = time-dependent effect
How it was run: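 Huh7 cells were seeded at 1000–5000 cells/well on electrode plates. […] Impedance was read as cell index every 10 min for the first 24 h, then every 30 min, over 72 h. Data were normalized to DMSO; inhibition (%) = [1 − (CI treated/CI DMSO)] × 100. Each experiment was run at least three times.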

[7] = Cytotoxicity against human HCT116 cells assessed as growth inhibition after 72 hrs by sulforhodamine B assay; type: functional, cell-based, HCT-116; settings: Homo sapiens, HCT-116, 72 h; read-out: IC50; how it was run: as §1
[8] = Cytotoxicity against human Mahlavu cells assessed as growth inhibition after 72 hrs by sulforhodamine B assay; type: functional, cell-based; settings: Homo sapiens, Mahlavu, 72 h; read-out: IC50; how it was run: as §1
MCF7 = test: Cytotoxicity against human MCF7 cells assessed as growth inhibition after 72 hrs by sulforhodamine B assay; type: functional, cell-based; settings: Homo sapiens, MCF7, 72 h; read-out: IC50; how it was run: as §1
[9] = Cytotoxicity against human Hep3B cells assessed as growth inhibition after 72 hrs by sulforhodamine B assay; type: functional, cell-based, Hep 3B2; settings: Homo sapiens, Hep3B, 72 h; read-out: IC50; how it was run: as §1
Huh-7 [10] = test: Induction of cell cycle arrest in human HuH7 cells assessed as accumulation at subG1 phase at 10 uM after 24 to 48 hrs by propidium iodide staining based FACS analysis; type: functional
How it was run: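 Huh7 cells were seeded at 300,000 per 100-mm dish. After 24 h they were treated with 10 µM compound or DMSO for 24 h and 48 h. Cells were trypsinized, fixed in ice-cold 70% ethanol and stored at −20 °C. They were then stained with propidium iodide and cell-cycle distribution, including SubG1, was read by flow cytometry.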

With `COc1ccc(C2=Nn3c(nnc3C(C)c3ccc(-c4ccccc4)c(F)c3)SC2)cc1` (configuration not stated) the IC50 (HepG2) was 4.2 µM, the Activity (Huh-7 [1]) was “Active” and the Activity (Huh-7 [2]) was “Active”. For the same compound, the IC50 [3] was 4.4 µM, the IC50 [4] was 4.3 µM and the IC50 [5] was 6.7 µM. For the same compound, the Activity (Huh-7 [6]) was “tde”, the IC50 [7] was 4.4 µM and the IC50 [8] was 5.8 µM. The IC50 (MCF7) was 2.6 µM, the IC50 [9] was 3.5 µM and the Activity (Huh-7 [10]) was “Active”.
